The values that follow come from ChEMBL document CHEMBL3352107, “Development of radamide analogs as Grp94 inhibitors” (Bioorg Med Chem, 2014).

Endoplasmin (Homo sapiens), sequence (P14625 whole entry, canonical isoform): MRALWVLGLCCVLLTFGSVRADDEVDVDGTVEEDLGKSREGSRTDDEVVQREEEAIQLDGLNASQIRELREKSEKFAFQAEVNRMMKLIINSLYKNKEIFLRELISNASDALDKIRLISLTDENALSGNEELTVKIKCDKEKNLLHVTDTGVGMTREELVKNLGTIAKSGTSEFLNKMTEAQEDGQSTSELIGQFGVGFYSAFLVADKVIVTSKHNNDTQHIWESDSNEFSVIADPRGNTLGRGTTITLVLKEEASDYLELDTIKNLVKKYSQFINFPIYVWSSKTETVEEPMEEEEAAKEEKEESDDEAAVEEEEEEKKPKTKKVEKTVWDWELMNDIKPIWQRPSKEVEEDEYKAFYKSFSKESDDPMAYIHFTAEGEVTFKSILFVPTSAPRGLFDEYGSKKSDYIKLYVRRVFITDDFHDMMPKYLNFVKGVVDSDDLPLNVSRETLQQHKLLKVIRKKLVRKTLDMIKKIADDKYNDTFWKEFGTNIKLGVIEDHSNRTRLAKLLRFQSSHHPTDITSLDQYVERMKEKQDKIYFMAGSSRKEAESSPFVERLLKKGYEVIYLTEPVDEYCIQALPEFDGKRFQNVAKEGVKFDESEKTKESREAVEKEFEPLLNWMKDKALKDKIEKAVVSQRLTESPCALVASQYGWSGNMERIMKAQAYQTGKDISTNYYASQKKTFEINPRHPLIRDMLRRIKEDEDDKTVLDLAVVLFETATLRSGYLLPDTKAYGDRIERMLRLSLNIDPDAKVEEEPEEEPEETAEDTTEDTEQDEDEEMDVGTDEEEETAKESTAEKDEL

One test deals with Endoplasmin (Homo sapiens) (UniProt P14625). In words: Inhibition of recombinant Grp94 (unknown origin) assessed as tracer bound at 25 uM after 24 hrs by fluorescence polarization assay relative to HSP90alpha (unknown origin). In short, it runs like this:
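Compounds at 25 μM incubated 24 h with either cGrp94 or Hsp90α plus FITC-geldanamycin tracer (1% DMSO) to compare the two isoforms. Fluorescence polarization gave percent tracer bound, with DMSO as 100% and free tracer as 0%. Geldanamycin 50 nM was the positive control. Triplicate.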
(Polarisation of emitted light reports the rotation of a fluorescent probe.)
Regarding `COC(=O)c1c(O)cc(O)c(Cl)c1CCC(=O)Nc1cccc(Cl)c1`, the Ratio came to 25. On the same count and under the same terms, the result for `COC(=O)c1c(O)cc(O)c(Cl)c1CCC(=O)Nc1ccccc1Cl` reads 8; that for `COC(=O)c1c(O)cc(O)c(Cl)c1CCC(=O)Nc1ccc(Br)cc1`, 27.

Another test shares this target. In words: Inhibition of recombinant Grp94 (unknown origin) assessed as tracer bound at 25 uM after 24 hrs by fluorescence polarization assay relative to control. The arrangement: scale not given: the % may be the effect or the level left. In short, it runs like this: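 Single-point screen at 25 μM. Recombinant cGrp94 (10 nM) and FITC-geldanamycin tracer (6 nM) incubated 24 h at 4°C with rocking in HEPES pH 7.3 buffer containing molybdate, DTT, NP-40 and BGG (1% DMSO). Polarization read at 485/528 nm. Percent tracer bound scaled between DMSO mP (100%) and free tracer mP (0%). Geldanamycin 50 nM was the positive control. Triplicate.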
With `COC(=O)c1c(O)cc(O)c(Cl)c1CCC(=O)Nc1cc(Cl)cc(Cl)c1`, the Activity amounted to 15.6%. As to `COC(=O)c1c(O)cc(O)c(Cl)c1CCC(=O)Nc1ccc(C#N)cc1`, the Activity was 5.4%. On to `COC(=O)c1c(O)cc(O)c(Cl)c1CCC(=O)Nc1cnccn1`, for which the Activity came to 16.6%. For the molecule `COC(=O)c1c(O)cc(O)c(Cl)c1CCC(=O)Nc1ncc(Cl)s1`, the Activity stood at 22.4%. Regarding `COC(=O)c1c(O)cc(O)c(Cl)c1CCC(=O)Nc1nnc(Br)s1`, the Activity came out at 5.1%.

Turning to `COC(=O)c1c(O)cc(O)c(Cl)c1CCC(=O)Nc1ccc(Cl)cc1`, the Activity is 15.7%.

Consider `COC(=O)c1c(O)cc(O)c(Cl)c1CCC(=O)Nc1cccnn1`, for which the Activity stood at 12.2%. Regarding `COC(=O)c1c(O)cc(O)c(Cl)c1CCC(=O)Nc1cccc(-c2ccccc2)c1`, the Activity came out at 46.8%. With `COC(=O)c1c(O)cc(O)c(Cl)c1CCC(=O)Nc1ccccc1`, the Activity came to 19.8%. The same measure, in the same setting: to `COC(=O)c1c(O)cc(O)c(Cl)c1CCC(=O)Nc1cccc(OC)c1` belongs 27.4%.

For the molecule `COC(=O)c1c(O)cc(O)c(Cl)c1CCC(=O)N(O)c1ccccc1`, the Activity was 2.5%. For `CCN(C(=O)CCc1c(Cl)c(O)cc(O)c1C(=O)OC)c1ccccc1`, the Activity turned out to be 18.6%. With `COC(=O)c1c(O)cc(O)c(Cl)c1CCC(=O)Nc1ccccc1F`, the Activity was found to be 16.3%. Regarding `COC(=O)c1c(O)cc(O)c(Cl)c1CCC(=O)N(c1ccccc1)C(C)C`, the Activity turned out to be 30.2%. As to `COC(=O)c1c(O)cc(O)c(Cl)c1CCC(=O)Nc1ccccc1C(F)(F)F`, the Activity was found to be 13.4%. `COC(=O)c1c(O)cc(O)c(Cl)c1CCC(=O)Nc1cccc(Cl)c1`: the Activity is 0.1%.

On to `COC(=O)c1c(O)cc(O)c(Cl)c1CCC(=O)NCCc1ccccc1`, for which the Activity was found to be 33%. As for `COC(=O)c1c(O)cc(O)c(Cl)c1CCC(=O)N(C)c1ccccc1`, the Activity came out at 16.7%. With `COC(=O)c1c(O)cc(O)c(Cl)c1CCC(=O)Nc1cncnc1`, the Activity turned out to be 11.6%. `COC(=O)c1c(O)cc(O)c(Cl)c1CCC(=O)Nc1ccccc1Cl`: the Activity turned out to be 0.1%.

Regarding `COC(=O)c1c(O)cc(O)c(Cl)c1CCC(=O)Nc1cnncn1`, the Activity was 19.5%.

In the case of `COC(=O)c1c(O)cc(O)c(Cl)c1CCC(=O)N1CCc2ccccc21`, the Activity was determined as 23%.

As to `COC(=O)c1c(O)cc(O)c(Cl)c1CCC(=O)Nc1cccc(NC(C)=O)c1`, the Activity amounted to 8.3%. For `COC(=O)c1c(O)cc(O)c(Cl)c1CCC(=O)Nc1ccccc1OC`, the Activity was 16.1%.

For the molecule `COC(=O)c1c(O)cc(O)c(Cl)c1CCC(=O)Nc1nncs1`, the Activity was 8.7%. For the molecule `COC(=O)c1c(O)cc(O)c(Cl)c1CCC(=O)Nc1ncccc1Br`, the Activity stood at 0.2%.

Turning to `COC(=O)c1c(O)cc(O)c(Cl)c1CCC(=O)Nc1ccc(OC)cc1`, the Activity was 19.8%.

`COC(=O)c1c(O)cc(O)c(Cl)c1CCC(=O)Nc1ccc(F)cc1`: the Activity worked out at 10.9%. Still for that read-out and setting: the result for `COC(=O)c1c(O)cc(O)c(Cl)c1CCC(=O)NC1CCCCC1` reads 26.1%; that for `COC(=O)c1c(O)cc(O)c(Cl)c1CCC(=O)Nc1ccc(O)cc1`, 6.5%. The same measure, in the same setting: to `COC(=O)c1c(O)cc(O)c(Cl)c1CCC(=O)NCc1ccccc1` belongs 65.8%; to `COC(=O)c1c(O)cc(O)c(Cl)c1CCC(=O)Nc1ccccc1N`, 20.5%; to `COC(=O)c1c(O)cc(O)c(Cl)c1CCC(=O)Nc1ncc(Br)s1`, 27.7%. On the same count and under the same terms, to `COC(=O)c1c(O)cc(O)c(Cl)c1CCC(=O)Nc1cccc(Cl)n1` belongs 1.4%; to `COC(=O)c1c(O)cc(O)c(Cl)c1CCC(=O)Nc1ncccc1Cl`, 9.8%. On to `COC(=O)c1c(O)cc(O)c(Cl)c1CCC(=O)Nc1cccc(Br)c1`, for which the Activity was 9.3%. With `COC(=O)c1c(O)cc(O)c(Cl)c1CCC(=O)Nc1ccc(I)cc1`, the Activity came out at 29.8%. As to `COC(=O)c1c(O)cc(O)c(Cl)c1CCC(=O)Nc1ncccn1`, the Activity amounted to 16.7%. With `COC(=O)c1c(O)cc(O)c(Cl)c1CCC(=O)Nc1cccnc1`, the Activity came out at 14.9%. In the case of `COC(=O)c1c(O)cc(O)c(Cl)c1CCC(=O)Nc1ccccc1Br`, the Activity is 6.1%. For `COC(=O)c1c(O)cc(O)c(Cl)c1CCC(=O)Nc1ccc(-c2ccccc2)cc1`, the Activity worked out at 85%. In the case of `COC(=O)c1c(O)cc(O)c(Cl)c1CCC(=O)Nc1ccc(Br)cc1`, the Activity stood at 2.1%. With `COC(=O)c1c(O)cc(O)c(Cl)c1CCC(=O)Nc1ccc(N)cc1`, the Activity is 15.7%. Take `COC(=O)c1c(O)cc(O)c(Cl)c1CCC(=O)Nc1cccc(C(F)(F)F)c1`: the Activity stood at 39.4%. Same read-out and setting: to `COC(=O)c1c(O)cc(O)c(Cl)c1CCC(=O)Nc1ccc(C(F)(F)F)cc1` belongs 34.5%. With `COC(=O)c1c(O)cc(O)c(Cl)c1CCC(=O)Nc1ccccc1O`, the Activity was 18%. As to `COC(=O)c1c(O)cc(O)c(Cl)c1CCC(=O)Nc1ccc(Br)c(Cl)c1`, the Activity came out at 71.4%. On to `COC(=O)c1c(O)cc(O)c(Cl)c1CCC(=O)Nc1cccc(N)c1`, for which the Activity stood at 17.4%.

On to `COC(=O)c1c(O)cc(O)c(Cl)c1CCC(=O)Nc1ccc(Br)cn1`, for which the Activity was found to be 0.1%. The same measure, in the same setting: the result for `COC(=O)c1c(O)cc(O)c(Cl)c1CCC(=O)Nc1ccc(Br)cc1Br` reads 50.7%; that for `COC(=O)c1c(O)cc(O)c(Cl)c1CCC(=O)Nc1ccccc1C`, 3.4%. `COC(=O)c1c(O)cc(O)c(Cl)c1CCC(=O)Nc1ncns1`: the Activity is 10.2%. Same read-out and setting: to `C#Cc1ccc(NC(=O)CCc2c(Cl)c(O)cc(O)c2C(=O)OC)cc1` belongs 12.7%.

In the case of `COC(=O)c1c(O)cc(O)c(Cl)c1CCC(=O)Nc1ccncc1`, the Activity came to 34.9%. For the molecule `COC(=O)c1c(O)cc(O)c(Cl)c1CCC(=O)Nc1cccc(F)c1`, the Activity amounted to 11%.

Consider `COC(=O)c1c(O)cc(O)c(Cl)c1CCC(=O)Nc1ccc(C)cc1`, for which the Activity is 18.7%. Consider `COC(=O)c1c(O)cc(O)c(Cl)c1CCC(=O)Nc1cc(Cl)ccn1`, for which the Activity worked out at 7.7%.

Take `COC(=O)c1c(O)cc(O)c(Cl)c1CCC(=O)Nc1ccc(C(C)C)cc1`: the Activity came out at 59%. As for `COC(=O)c1c(O)cc(O)c(Cl)c1CCC(=O)Nc1cccc(Cl)c1Br`, the Activity was determined as 24.9%. In the case of `COC(=O)c1c(O)cc(O)c(Cl)c1CCC(=O)Nc1ccccc1I`, the Activity worked out at 7.9%. For the molecule `COC(=O)c1c(O)cc(O)c(Cl)c1CCC(=O)Nc1cccc(O)c1`, the Activity stood at 3.5%.

In the case of `COC(=O)c1c(O)cc(O)c(Cl)c1CCC(=O)NNc1ccccc1`, the Activity was found to be 26.3%.
